Screening data deposited in PubChem BioAssay by several laboratories.
S1P4 antagonist = antagonists of human S1P4 receptor; S1P4-expressing cells, antagonist mode, reporter read-out; inhibition, % at 4.98 µM; hit rate 0.26% among 220,000; AID 1510; in the data active = inhibition above about 29%;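 also: 0% = wells stimulated with agonist and 100% = vehicle wells without agonist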
Target sequence (O95977 whole entry, looked up): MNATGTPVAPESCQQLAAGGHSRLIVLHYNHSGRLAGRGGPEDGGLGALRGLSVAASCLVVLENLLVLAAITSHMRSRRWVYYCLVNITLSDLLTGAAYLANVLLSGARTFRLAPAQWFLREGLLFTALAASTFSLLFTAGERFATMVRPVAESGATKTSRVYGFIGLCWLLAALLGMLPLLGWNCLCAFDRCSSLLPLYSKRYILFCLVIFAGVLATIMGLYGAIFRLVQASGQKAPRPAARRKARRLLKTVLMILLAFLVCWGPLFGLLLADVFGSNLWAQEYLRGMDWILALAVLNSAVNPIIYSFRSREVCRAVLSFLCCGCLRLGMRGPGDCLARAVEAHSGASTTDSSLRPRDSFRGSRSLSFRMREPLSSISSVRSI
MDM2 E3 inh = inhibitors of human Mdm2 E3 ubiquitin ligase; hit rate 0.11% among 210,000; Q00987; signal enhancement, % at 5 µM; cell-based MDM2 ubiquitination luciferase reporter, 2 h; 0 = plate control, 100 = twice control, blank-subtracted;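 active = signal enhancement of 30% or more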;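 also: luminescence tracks abundance of the self-degrading MDM2-luciferase fusion protein; higher signal means inhibition of MDM2 E3 ligase activity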
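Buffer or medium: Cells held in DMEM | Assay system: Stable mammalian line carrying autodegrading MDM2–luciferase fusion reporter | Quantity: 2000 cells/well | Times: 4 h settle plus 2 h compound, 37 °C | Doses: One concentration, 5 µM, with 0.2% DMSO | Technique: Luminescence with SteadyLite reagent, 15 min at room temperature | Benchmarks: Plate controls and plate blanks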
S1P4 agonist = human S1P4 receptor agonism; S1P4-expressing cell line, agonist reporter assay; activation, % at 4.98 µM; hit rate 0.35% among 220,000; in the data active = activation above about 11%;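 also: 0% = DMSO vehicle and 100% = reference agonist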
S1P3 antagonist = blocks the human S1P3 receptor; CHO S1P3 NFAT-BLA reporter, FRET fluorescence, antagonist mode; Q99500; hit rate 0.27% among 170,000; inhibition, % at 4.98 µM;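 active = inhibition above the plate cutoff, the mean inhibition of test wells on that plate plus 3 SD, cut at about 28% in these data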;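 also: cells challenged with S1P at its EC80 of 0.8 µM; blue over green emission ratio from cleaved BLA substrate after 4 h stimulation; 0% = S1P-stimulated wells and 100% = unstimulated DMSO-only wells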
L major viab = Leishmania major promastigote growth inhibition | hit rate 9% among 200,000 | Leishmania major promastigotes, resazurin fluorescence viability | inhibition, % at 10 µM; in the data active = inhibition above about 50%;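 also: promastigotes grown with compound for 44 hours at 28 °C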
An asterisk follows results filed as active; / = not tested or not shown. This is one part of a sample in which hits are shown more often than they occur.

SMILES	S1P4 antagonist	MDM2 E3 inh	S1P4 agonist	S1P3 antagonist	L major viab
O=C(Oc1ccccc1/C=C\C(=O)c1cc2ccccc2o1)c1cccc(F)c1	-3.4	-4.0	2.5	-5.6	79.0*
COc1ccc(NC(=O)c2cccc([N+](=O)[O-])c2)cc1	27.7	-21.9	-1.5	5.7	3.3
Cc1ccc(/C=C/C(=O)O)cc1S(=O)(=O)NCc1ccco1	-13.1	10.0	-0.4	4.9	-7.0
Cc1ccc(C)c(NC(=O)CSc2ccc(-c3ccco3)nn2)c1	-25.7	-16.6	-1.3	8.9	54.7*
Cc1nc(SCC(=O)NC(C)(C#N)C2CC2)c2c(-c3cccs3)csc2n1 (stereo unspecified)	-6.8	1.3	-0.3	6.1	2.2
CCOc1ccc(CN(C)CC(=O)Nc2cccc(S(=O)(=O)N(C)c3ccccc3)c2)cc1	7.9	-8.3	-0.1	-17.9	74.0*
Cc1ccc(C)c2[nH]c(=O)c(C(c3nnnn3Cc3ccccc3)N3CCc4ccccc4C3)cc12 (stereo unspecified)	-13.5	-13.8	-0.3	/	73.4*
Cc1csc(N(C(=O)CCNC(=O)c2ccc([N+](=O)[O-])cc2)c2ccccc2)n1	-13.3	2.0	-0.1	-1.4	63.6*
Cc1ccc(SCCC(=O)OC(C(=O)NC(N)=O)C(C)C)cc1 (stereo unspecified)	6.1	-7.9	-0.4	4.1	11.4
CCOC(=O)Cc1ccc(NCc2ccc(Cl)cc2)cc1	-6.5	-4.2	-0.8	13.6	100.2*
CCOc1cc(CNCc2ccncc2)cc(Br)c1OCc1ccccc1F	-17.8	-8.4	-2.1	/	91.6*
CCNc1nc(ON=C(C)C)nc(N(C)C)n1	-18.7	-1.1	0.8	2.0	-5.8
CN1CCN(C(=O)CCN2C(=O)/C(=C/c3ccccc3Cl)SC2=S)CC1	-19.9	-5.3	2.1	3.1	100.1*
CNCCCCOc1ccc(C(C)(C)C)cc1Cl	0.2	-29.9	0.1	-14.6	97.9*
COc1cc2ncc(C(=O)c3ccccc3)c(N3CCN(Cc4ccccc4)CC3)c2cc1OC	4.7	2.8	-0.9	-14.1	/
COc1ccc(S(=O)(=O)Cc2ccc(C(=O)N3CCN(c4ccc(Cl)cc4)CC3)o2)cc1	-15.6	-10.2	-1.0	3.8	45.1
CC(C)(C)c1ccc(S(=O)(=O)N(CCCN2CCOCC2)Cc2cccs2)cc1	8.7	-4.8	3.1	0.7	94.8*
Clc1ccc(-c2nc3ccccn3c2CN2CCCCC2)cc1	7.8	-27.5	0.4	18.1	76.8*
CC(C)(C)C1CCC(OCC(O)CN2CCN(c3ccccn3)CC2)CC1 (stereo unspecified)	-15.7	-36.8	-0.6	-14.6	93.7*
Cn1c(CNc2nc3ccccc3n2CCN2CCCCC2)nc2ccccc21	-6.4	-10.6	-1.4	-28.9	99.4*
CC(=O)c1ccc(OCC(O)CN2CCN(c3ccccn3)CC2)cc1 (stereo unspecified)	-9.1	-20.4	1.1	-6.8	5.3
O=C(CSCc1ccccc1Cl)Nc1c[nH]c(=O)[nH]c1=O	-6.3	-15.9	0.6	-1.1	59.5*
COc1ccc2cc(C(c3nnnn3CCc3ccccc3)N3CCCC(C)C3)c(=O)[nH]c2c1 (stereo unspecified)	-5.8	-13.1	0.5	6.8	48.4
S=C(Nc1ccccc1Cl)NC1CCN(Cc2ccccc2)CC1	-0.4	-8.8	0.0	8.2	94.6*
O=C(Nc1nnc(-c2cccs2)o1)c1cc(-c2ccccc2)nc2ccccc12	-5.8	/	3.8	-24.2	-3.9
SMILES	S1P4 antagonist	MDM2 E3 inh	S1P4 agonist	S1P3 antagonist	L major viab
COc1ccc(/C=N/NC(=O)c2c(C)nc3ccc(Br)cn23)cc1OC	-27.5	-1.7	0.3	13.2	/
O=C(COC(=O)c1cccc(O)c1)NCc1ccc2c(c1)OCO2	5.0	0.2	-0.8	-2.0	/
Cc1ccccc1Cn1c(=N)n(CC(=O)c2ccc([N+](=O)[O-])cc2)c2ccccc21	-8.6	-4.2	-0.5	2.9	99.9*
CN(C)CCCn1c(NC(=O)C2CCCCC2)nc2ccccc21	0.5	-16.4	-1.3	/	-3.1
CCCCC(NC(=O)c1ccc(Cl)cc1)C(=O)O (stereo unspecified)	-10.9	5.6	-1.1	-12.7	85.9*
CCCc1sc(N/N=C/c2ccccn2)nc1-c1ccc(F)cc1	-28.9	-8.9	-1.3	/	96.2*
COc1ccc([N+](=O)[O-])cc1NC(=O)CC(c1ccccc1)c1ccccc1	-16.2	/	-0.8	9.5	2.1
O=C(CCc1ccccc1)N1CCN(c2ccccn2)CC1	-20.9	-4.0	1.1	0.7	51.9*
O=[N+]([O-])c1cccc(S(=O)(=O)c2ccc(N3CCCCC3)c([N+](=O)[O-])c2)c1	-3.7	-7.7	3.8	-6.4	6.0
O=C(N/N=C/c1ccc(OCc2ccc(F)cc2)cc1)c1ccccc1	-26.8	-2.7	1.4	-4.8	-3.9
Cc1cc(C)cc(NC(=O)CSc2ccc(-c3cccs3)nn2)c1	-8.7	-6.3	1.6	-5.7	72.0*
O=C1CC(Sc2nnnn2-c2ccccc2)C(=O)N1c1cccc(Cl)c1 (stereo unspecified)	-10.4	3.2	-1.4	/	71.3*
C=CCNc1cc(C)oc(=O)c1C(=O)CCC	7.4	-10.9	-1.4	/	-2.5
CCOC(=O)N1CCN(C(=O)CSc2nnc(Cc3ccccc3)o2)CC1	-12.8	-26.2	0.2	-28.0	-7.7
C=CCc1cccc(CNc2nc3ccccc3n2CC)c1O	0.2	1.3	-0.7	37.9	15.3
O=C1CN(CC(=O)N2CCCCC2)c2ccccc2O1	5.4	-3.1	-1.0	-26.5	97.8*
COc1cccc(N2CCN(Cc3nnnn3C3CCCCC3)CC2)c1	-16.1	16.5	2.4	-12.2	-6.5
Cc1cccc(OCC(O)CN2CCN(C3CCCCC3)CC2)c1 (stereo unspecified)	-21.4	-6.7	0.5	-1.3	90.8*
CC(C)Cn1c(N)c(S(=O)(=O)c2cccs2)c2nc3ccccc3nc21	-14.2	-0.2	1.1	10.8	22.6
COc1ccc(CC(=O)NC(C)c2nnc(SCC(=O)Nc3cc(C)ccc3OC)n2C)cc1 (stereo unspecified)	-0.1	-7.1	-0.8	-8.3	-4.0
CCOC(=O)c1ccc(NC(=O)Cc2coc3cc4c(cc23)CCC4)cc1	-9.4	-8.9	0.7	-6.6	91.6*
CCN1CCN(C(=O)c2ccccc2N(Cc2ccccc2)S(=O)(=O)c2ccc(C)cc2)CC1	-1.1	0.7	1.1	/	98.0*
Cc1ccccc1Nc1nc(N)nc(COC(=O)c2cccc(S(=O)(=O)N(C)C)c2)n1	-21.0	-8.3	0.6	-2.0	65.7*
COc1cccc(/C=N/NC(=O)C(C)n2nc(C)c([N+](=O)[O-])c2C)c1O (stereo unspecified)	-16.7	-8.0	0.1	2.8	93.9*
CN1C(=O)/C(=C/c2cccc(Cl)c2)Sc2ccc(C(=O)NCc3cccnc3)cc21	3.8	-7.6	2.6	-4.0	40.2
CCCCCn1nnc2c(=O)oc3ccccc3c21	-28.2	-1.3	0.9	-13.3	-6.3
Cc1nn(-c2ccccc2)c(Cl)c1/C=N/NC(=O)c1cccnc1	-0.2	3.2	0.9	-12.8	-3.2
